Test results published in ChEMBL document CHEMBL1143542, “Structure-activity relationships of bivalent aminoglycosides and evaluation of their microbiological activities” (2005).
≈ marks a conversion by molar mass, not a printed value.

Key:
Pseudomonas aeruginosa [1] = assay: Susceptibility testing against Pseudomonas aeruginosa PAE_NUH01; R=Resistant; type: functional, organism-based
Procedure, shortened: (§1)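 Disk diffusion susceptibility profiling of P. aeruginosa reference and clinical isolates against empirically used antipseudomonal antibiotics. Each isolate was categorised as susceptible, intermediate or resistant.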

Pseudomonas aeruginosa [2] = assay: Susceptibility testing against Pseudomonas aeruginosa PAE_NUH02; R=Resistant; type: functional, organism-based; procedure, shortened: as §1
Pseudomonas aeruginosa [3] = assay: Susceptibility testing against Pseudomonas aeruginosa PAE_NUH03; R=Resistant; type: functional, organism-based; procedure, shortened: as §1
Pseudomonas aeruginosa [4] = assay: Susceptibility testing against Pseudomonas aeruginosa PAE_NUH04; R=Resistant; type: functional, organism-based; procedure, shortened: as §1
Pseudomonas aeruginosa [5] = assay: Susceptibility testing against Pseudomonas aeruginosa PAE_NUH05; R=Resistant; type: functional, organism-based; procedure, shortened: as §1
Pseudomonas aeruginosa [6] = assay: Susceptibility testing against Pseudomonas aeruginosa PAE_NUH06; R=Resistant; type: functional, organism-based; procedure, shortened: as §1
Pseudomonas aeruginosa [7] = assay: Susceptibility testing against Pseudomonas aeruginosa PAE_NUH07; R=Resistant; type: functional, organism-based; procedure, shortened: as §1
Pseudomonas aeruginosa [8] = assay: Susceptibility testing against Pseudomonas aeruginosa PAE_NUH18; R=Resistant; type: functional, organism-based; procedure, shortened: as §1
Pseudomonas aeruginosa [9] = assay: Susceptibility testing against Pseudomonas aeruginosa PAE_NUH19; R=Resistant; type: functional, organism-based; procedure, shortened: as §1
Pseudomonas aeruginosa [10] = assay: Susceptibility testing against Pseudomonas aeruginosa PAE_NUH20; R=Resistant; type: functional, organism-based; procedure, shortened: as §1
Pseudomonas aeruginosa [11] = assay: Susceptibility testing against Pseudomonas aeruginosa PAE_NUH21; R=Resistant; type: functional, organism-based; procedure, shortened: as §1
Pseudomonas aeruginosa [12] = assay: Susceptibility testing against Pseudomonas aeruginosa PAE_NUH22; R=Resistant; type: functional, organism-based; procedure, shortened: as §1
Pseudomonas aeruginosa [13] = assay: Susceptibility testing against Pseudomonas aeruginosa PAE_NUH23; R=Resistant; type: functional, organism-based; procedure, shortened: as §1
Pseudomonas aeruginosa [14] = assay: Susceptibility testing against Pseudomonas aeruginosa PAE_NUH24; R=Resistant; type: functional, organism-based; procedure, shortened: as §1
Pseudomonas aeruginosa [15] = assay: Susceptibility testing against Pseudomonas aeruginosa PAE_NUH25; R=Resistant; type: functional, organism-based; procedure, shortened: as §1
Pseudomonas aeruginosa [16] = assay: Susceptibility testing against Pseudomonas aeruginosa ATCC 27853; S=Susceptible; type: functional, organism-based
Procedure, shortened: (§2)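 Disk diffusion susceptibility profiling against a panel of empirically used antipseudomonal antibiotics. Each strain was categorised as susceptible (S) or intermediate (I).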

Pseudomonas aeruginosa [17] = assay: Susceptibility testing against Pseudomonas aeruginosa PAE_NUH17; S=Susceptible; type: functional, organism-based; procedure, shortened: as §2
Pseudomonas aeruginosa [18] = assay: Susceptibility testing against Pseudomonas aeruginosa PAE_NUH22; S=Susceptible; type: functional, organism-based; procedure, shortened: as §2
Pseudomonas aeruginosa [19] = assay: Susceptibility testing against Pseudomonas aeruginosa PAE_NUH25; S=Susceptible; type: functional, organism-based; procedure, shortened: as §2
Pseudomonas aeruginosa [20] = assay: Susceptibility testing against Pseudomonas aeruginosa PAE_NUH18; I=Intermediate; type: functional, organism-based; procedure, shortened: as §1
Pseudomonas aeruginosa [21] = assay: Susceptibility testing against Pseudomonas aeruginosa PAE_NUH23; I=Intermediate; type: functional, organism-based; procedure, shortened: as §1
Pseudomonas aeruginosa [22] = assay: Susceptibility testing against Pseudomonas aeruginosa PAE_NUH24; I=Intermediate; type: functional, organism-based; procedure, shortened: as §1
Pseudomonas aeruginosa [23] = assay: Susceptibility testing against Pseudomonas aeruginosa PAE_NUH19; S=Susceptible; type: functional, organism-based; procedure, shortened: as §2
Pseudomonas aeruginosa [24] = assay: Susceptibility testing against Pseudomonas aeruginosa PAE_NUH20; S=Susceptible; type: functional, organism-based; procedure, shortened: as §2
Pseudomonas aeruginosa [25] = assay: Susceptibility testing against Pseudomonas aeruginosa PAE_NUH21; S=Susceptible; type: functional, organism-based; procedure, shortened: as §2
Staphylococcus aureus [26] = assay: In vitro minimum inhibitory concentration against Staphylococcus aureus MRSA 3359; type: functional
Procedure, shortened: (§3)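 Broth microdilution following CLSI M100-S12. Stocks were 10 mg/mL in water, diluted in Mueller–Hinton broth to a top level of 128, then serially 2-fold in plates. Bacteria in cation-adjusted Mueller–Hinton broth were mixed 1:1 with drug and incubated 16–20 h at 35 °C. MIC was the lowest concentration with no visible growth. Run in duplicate with no-antibiotic and no-inoculum (sterility) controls.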

Pseudomonas aeruginosa [27] = assay: In vitro minimum inhibitory concentration against Pseudomonas aeruginosa ATCC 27853; type: functional; procedure, shortened: as §3
Staphylococcus aureus [28] = assay: In vitro minimum inhibitory concentration against Staphylococcus aureus ATCC 29213; type: functional; procedure, shortened: as §3
Pseudomonas aeruginosa [29] = assay: Minimum inhibitory concentration against Pseudomonas aeruginosa PAE_NUH01; type: functional; procedure, shortened: as §3
Pseudomonas aeruginosa [30] = assay: Minimum inhibitory concentration against Pseudomonas aeruginosa PAE_NUH02; type: functional; procedure, shortened: as §3
Pseudomonas aeruginosa [31] = assay: Minimum inhibitory concentration against Pseudomonas aeruginosa PAE_NUH03; type: functional; procedure, shortened: as §3
Pseudomonas aeruginosa [32] = assay: Minimum inhibitory concentration against Pseudomonas aeruginosa PAE_NUH04; type: functional; procedure, shortened: as §3
Pseudomonas aeruginosa [33] = assay: Minimum inhibitory concentration against Pseudomonas aeruginosa PAE_NUH05; type: functional; procedure, shortened: as §3
Pseudomonas aeruginosa [34] = assay: Minimum inhibitory concentration against Pseudomonas aeruginosa PAE_NUH06; type: functional; procedure, shortened: as §3
Pseudomonas aeruginosa [35] = assay: Minimum inhibitory concentration against Pseudomonas aeruginosa PAE_NUH07; type: functional; procedure, shortened: as §3
Pseudomonas aeruginosa [36] = assay: Minimum inhibitory concentration against Pseudomonas aeruginosa PAE_NUH17; type: functional; procedure, shortened: as §3
Pseudomonas aeruginosa [37] = assay: Minimum inhibitory concentration against Pseudomonas aeruginosa PAE_NUH18; type: functional; procedure, shortened: as §3
Pseudomonas aeruginosa [38] = assay: Minimum inhibitory concentration against Pseudomonas aeruginosa PAE_NUH19; type: functional; procedure, shortened: as §3
Pseudomonas aeruginosa [39] = assay: Minimum inhibitory concentration against Pseudomonas aeruginosa PAE_NUH21; type: functional; procedure, shortened: as §3
Pseudomonas aeruginosa [40] = assay: Minimum inhibitory concentration against Pseudomonas aeruginosa PAE_NUH22; type: functional; procedure, shortened: as §3
Enterococcus faecalis = assay: In vitro minimum inhibitory concentration against Enterococcus faecalis 29212; type: functional; procedure, shortened: as §3
Escherichia coli = assay: In vitro minimum inhibitory concentration against Escherichia coli ATCC 25922; type: functional; procedure, shortened: as §3
Pseudomonas aeruginosa [41] = assay: Minimum inhibitory concentration against Pseudomonas aeruginosa PAE_NUH23; type: functional; procedure, shortened: as §3
Pseudomonas aeruginosa [42] = assay: Minimum inhibitory concentration against Pseudomonas aeruginosa PAE_NUH24; type: functional; procedure, shortened: as §3
Pseudomonas aeruginosa [43] = assay: Minimum inhibitory concentration against Pseudomonas aeruginosa PAE_NUH25; type: functional; procedure, shortened: as §3
Pseudomonas aeruginosa [44] = assay: Minimum inhibitory concentration against Pseudomonas aeruginosa ATCC 27853; type: functional; procedure, shortened: as §3
Pseudomonas aeruginosa [45] = assay: In vitro minimum inhibitory concentration against Pseudomonas aeruginosa PAO-1 Minimum inhibitory concentration against Pseudomonas aeruginosa PAO-1; type: functional; procedure, shortened: as §3
Pseudomonas aeruginosa [46] = assay: Minimum inhibitory concentration against Pseudomonas aeruginosa PAE_NUH20; type: functional; procedure, shortened: as §3
Pseudomonas aeruginosa [47] = assay: In vitro minimum inhibitory concentration against Pseudomonas aeruginosa PAO-1; type: functional; procedure, shortened: as §3

| Molecule | Activity (Pseudomonas aeruginosa [1]) | Activity (Pseudomonas aeruginosa [2]) | Activity (Pseudomonas aeruginosa [3]) | Activity (Pseudomonas aeruginosa [4]) | Activity (Pseudomonas aeruginosa [5]) | Activity (Pseudomonas aeruginosa [6]) | Activity (Pseudomonas aeruginosa [7]) | Activity (Pseudomonas aeruginosa [16]) | Activity (Pseudomonas aeruginosa [17]) | MIC (Staphylococcus aureus [26]) [µg/mL] | MIC (Pseudomonas aeruginosa [27]) [µg/mL] | MIC (Staphylococcus aureus [28]) [µg/mL] | MIC (Pseudomonas aeruginosa [29]) [µg/mL] | MIC (Pseudomonas aeruginosa [30]) [µg/mL] | MIC (Pseudomonas aeruginosa [31]) [µg/mL] | MIC (Pseudomonas aeruginosa [32]) [µg/mL] | MIC (Pseudomonas aeruginosa [33]) [µg/mL] | MIC (Pseudomonas aeruginosa [34]) [µg/mL] | MIC (Pseudomonas aeruginosa [35]) [µg/mL] | MIC (Pseudomonas aeruginosa [36]) [µg/mL] | further results |
| --- | --- | --- | --- | --- | --- | --- | --- | --- | --- | --- | --- | --- | --- | --- | --- | --- | --- | --- | --- | --- | --- |
| C[C@H]1[C@H](NC(=O)/C(=N\OC(C)(C)C(=O)O)c2csc(N)n2)C(=O)N1S(=O)(=O)O | Resistant | Resistant | Resistant | Resistant | Resistant | Resistant | Resistant | Susceptible | Susceptible | – | – | – | – | – | – | – | – | – | – | – | Activity (Pseudomonas aeruginosa [8]): Resistant; Activity (Pseudomonas aeruginosa [9]): Resistant; Activity (Pseudomonas aeruginosa [10]): Resistant; Activity (Pseudomonas aeruginosa [11]): Resistant; Activity (Pseudomonas aeruginosa [12]): Resistant; Activity (Pseudomonas aeruginosa [13]): Resistant; Activity (Pseudomonas aeruginosa [14]): Resistant; Activity (Pseudomonas aeruginosa [15]): Resistant |
| GENTAMICIN | Resistant | Resistant | Resistant | Resistant | Resistant | Resistant | Resistant | Susceptible | Susceptible | – | – | – | – | – | – | – | – | – | – | – | Activity (Pseudomonas aeruginosa [18]): Susceptible; Activity (Pseudomonas aeruginosa [19]): Susceptible; Activity (Pseudomonas aeruginosa [20]): I; Activity (Pseudomonas aeruginosa [21]): I; Activity (Pseudomonas aeruginosa [22]): I; Activity (Pseudomonas aeruginosa [23]): Susceptible; Activity (Pseudomonas aeruginosa [24]): Susceptible; Activity (Pseudomonas aeruginosa [25]): Susceptible |
| NC[C@H]1O[C@H](O[C@H]2[C@H](OC[C@H](O)CNCCCCNC[C@@H](O)CO[C@@H]3[C@@H](O)[C@H](N)C[C@H](N)[C@H]3O[C@H]3O[C@H](CN)[C@@H](O)[C@H](O)[C@H]3N)[C@@H](O)[C@H](N)C[C@@H]2N)[C@H](N)[C@@H](O)[C@@H]1O | – | – | – | – | – | – | – | – | – | 16 (≈ 18.9 µM) | 4 (≈ 4.73 µM) | 1 (≈ 1.18 µM) | 6.3 (≈ 7.46 µM) | 6.3 (≈ 7.46 µM) | 6.3 (≈ 7.46 µM) | 3.1 (≈ 3.67 µM) | 3.1 (≈ 3.67 µM) | 6.3 (≈ 7.46 µM) | 3.1 (≈ 3.67 µM) | 32 (≈ 37.9 µM) | MIC (Pseudomonas aeruginosa [37]): 8 µg/mL (≈ 9.47 µM); MIC (Pseudomonas aeruginosa [38]): 8 µg/mL (≈ 9.47 µM); MIC (Pseudomonas aeruginosa [39]): 16 µg/mL (≈ 18.9 µM); MIC (Pseudomonas aeruginosa [40]): 16 µg/mL (≈ 18.9 µM); MIC (Enterococcus faecalis): > 50 µg/mL; MIC (Escherichia coli): 4 µg/mL (≈ 4.73 µM); MIC (Pseudomonas aeruginosa [41]): 16 µg/mL (≈ 18.9 µM); MIC (Pseudomonas aeruginosa [42]): 16 µg/mL (≈ 18.9 µM); MIC (Pseudomonas aeruginosa [43]): 8 µg/mL (≈ 9.47 µM); MIC (Pseudomonas aeruginosa [44]): 1 µg/mL (≈ 1.18 µM); MIC (Pseudomonas aeruginosa [45]): 2 µg/mL (≈ 2.37 µM); MIC (Pseudomonas aeruginosa [46]): 16 µg/mL (≈ 18.9 µM) |
| CN(CCCCN(C)C[C@@H](O)CO[C@@H]1[C@@H](O)[C@H](N)C[C@H](N)[C@H]1O[C@H]1O[C@H](CN)[C@@H](O)[C@H](O)[C@H]1N)C[C@@H](O)CO[C@@H]1[C@@H](O)[C@H](N)C[C@H](N)[C@H]1O[C@H]1O[C@H](CN)[C@@H](O)[C@H](O)[C@H]1N | – | – | – | – | – | – | – | – | – | 16 (≈ 18.3 µM) | 8 (≈ 9.16 µM) | 1 (≈ 1.15 µM) | 12.5 (≈ 14.3 µM) | 6.3 (≈ 7.22 µM) | 6.3 (≈ 7.22 µM) | 6.3 (≈ 7.22 µM) | 6.3 (≈ 7.22 µM) | 12.5 (≈ 14.3 µM) | 6.3 (≈ 7.22 µM) | > 32 | MIC (Pseudomonas aeruginosa [47]): 8 µg/mL (≈ 9.16 µM); MIC (Pseudomonas aeruginosa [37]): 16 µg/mL (≈ 18.3 µM); MIC (Pseudomonas aeruginosa [38]): 16 µg/mL (≈ 18.3 µM); MIC (Pseudomonas aeruginosa [39]): 16 µg/mL (≈ 18.3 µM); MIC (Pseudomonas aeruginosa [40]): 8 µg/mL (≈ 9.16 µM); MIC (Enterococcus faecalis): > 50 µg/mL; MIC (Escherichia coli): 4 µg/mL (≈ 4.58 µM); MIC (Pseudomonas aeruginosa [41]): > 32 µg/mL; MIC (Pseudomonas aeruginosa [42]): 32 µg/mL (≈ 36.7 µM); MIC (Pseudomonas aeruginosa [43]): 8 µg/mL (≈ 9.16 µM); MIC (Pseudomonas aeruginosa [44]): 8 µg/mL (≈ 9.16 µM); MIC (Pseudomonas aeruginosa [46]): 16 µg/mL (≈ 18.3 µM) |
